Source: article PMC4518544 (Journal of medicinal chemistry, 2015)
Entries after “also recorded” stand apart in the source; their conditions may differ. Read-outs that look alike come from different tables or passages of the source. One block for each molecule: values may come before it.

Columns and labels:
Grp94 [1] = biological target: T1, Grp94 (Canis lupus familiaris, UniProt P41148); assay: FP competition binding assay, Grp94; set-up: species or system Canine; details: for decrease in affinity for Grp94 of N3-substituted compounds: compared to the N9-series; for Hsp90α/Grp94: ratio of IC50 values, Table 4; for diminished potency for Grp94 on substitution of N3 with C: relative to 18a and 18c; for decrease in Grp94 activity on linker substitution: relative to S-linked 9g
T1 sequence (P41148 22-804): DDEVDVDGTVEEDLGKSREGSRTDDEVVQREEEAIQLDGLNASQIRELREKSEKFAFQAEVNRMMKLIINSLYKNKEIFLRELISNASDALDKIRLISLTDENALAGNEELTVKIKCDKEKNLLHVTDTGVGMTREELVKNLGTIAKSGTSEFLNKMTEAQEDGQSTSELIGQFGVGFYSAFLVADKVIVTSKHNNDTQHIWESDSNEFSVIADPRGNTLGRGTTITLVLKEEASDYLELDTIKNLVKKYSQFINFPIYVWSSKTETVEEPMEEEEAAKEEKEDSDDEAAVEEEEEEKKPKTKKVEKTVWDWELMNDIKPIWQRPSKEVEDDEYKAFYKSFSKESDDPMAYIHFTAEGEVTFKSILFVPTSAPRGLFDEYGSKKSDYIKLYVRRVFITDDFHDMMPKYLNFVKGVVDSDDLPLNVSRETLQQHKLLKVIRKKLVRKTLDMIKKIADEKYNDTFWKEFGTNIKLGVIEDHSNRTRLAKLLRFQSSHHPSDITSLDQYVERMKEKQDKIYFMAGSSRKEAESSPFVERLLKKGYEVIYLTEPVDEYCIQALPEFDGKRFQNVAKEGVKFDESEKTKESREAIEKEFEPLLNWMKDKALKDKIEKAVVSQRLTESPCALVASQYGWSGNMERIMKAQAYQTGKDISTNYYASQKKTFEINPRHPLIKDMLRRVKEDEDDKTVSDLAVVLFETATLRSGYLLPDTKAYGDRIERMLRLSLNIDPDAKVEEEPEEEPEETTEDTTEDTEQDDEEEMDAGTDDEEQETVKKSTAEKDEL

Hsp90α = Hsp90α (Homo sapiens, UniProt P07900); assay: FP competition binding assay, Hsp90α
Grp94 [2] = details: read-out: Kd for Grp94; cited from earlier work
Grp94 [3] = biological target: T1, Grp94; details: cited from earlier work
HER2 = assay: Immunoblotting of HER2 in SKBr3 cells; format: cell-based
In short: (§1)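 SKBr3 cells were treated 24 h with DMSO or test compound and lysed in RIPA buffer (pH 7.4) with protease inhibitors. Protein was measured by BCA, and 5–50 μg was run on SDS–PAGE and transferred to nitrocellulose. Blots were probed for HER2 (1:500), Hsp70 (1:2500), cleaved PARP (1:2500) and β-actin (1:3000), then HRP secondary, ECL and film, with densitometry. Triplicate experiments.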

Aqueous solubility = format: physicochemical; details: water
scanEDGE 97 kinase panel = assay: scanEDGE kinase competition binding panel; details: 10 μM
In short: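 Competition binding panel. Kinase, biotinylated-ligand streptavidin beads and test compound (from 40× DMSO stocks) were incubated 1 h at room temperature in binding buffer with 6 mM DTT. Beads were washed and eluted 30 min with 0.5 μM free ligand. Eluted kinase was measured by qPCR.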

[4] = tested on: CpG induced TNF-α production; assay: TNFα ELISA, Raw264.7 cells stimulated with CpG; format: cell-based, mouse; details: 18 h treatment
TLR9 = TLR9 assay in transfected HEK 293T cells; format: cell-based; details: 24 h treatment
In short: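 HEK 293T cells were transfected with HA-tagged human TLR9 and split onto chamber slides 24 h later, then treated 24 h at varying concentrations. Cells were fixed (4% paraformaldehyde, 20 min), permeabilized (0.1% Triton X-100, 10 min) and blocked (3% BSA, 30 min). Staining used anti-HA (1:250, 1 h) or normal rabbit IgG, then Cy3 anti-rabbit (1:400), with DAPI mounting. Confocal imaging; fluorescence intensity was normalized to cell number.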

[5] = tested on: IGF-II secretion by differentiated myoblasts; assay: C2C12 differentiation and IGF-II secretion assay; format: cell-based, mouse; details: 24 h treatment
In short: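 C2C12 mouse myoblasts kept in DMEM with 10% FBS. Differentiation was induced by switching to DMEM with 2% horse serum (36–48 h). After the switch, cells were treated 24 h. Medium was incubated overnight at 4 °C in anti-IGF-II-coated ELISA wells, then detected with biotinylated anti-IGF-II, HRP-streptavidin and TMB. Read at 450 nm and quantified against a recombinant IGF-II standard curve.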

[6] = tested on: HER2-overexpressing SKBr3 cells; details: cited from earlier work
Hsp70 = assay: Immunoblotting of Hsp70 in SKBr3 cells; format: cell-based
In short: as §1

[7] = tested on: TNFα production in cells stimulated by LPS; assay: TNFα ELISA, Raw264.7 cells stimulated with LPS; format: cell-based, mouse; details: Hsp90-mediated effect
Hsp90β = Hsp90β (Homo sapiens, UniProt P08238); assay: FP competition binding assay, Hsp90β
Chain of Hsp90β (P08238 whole entry): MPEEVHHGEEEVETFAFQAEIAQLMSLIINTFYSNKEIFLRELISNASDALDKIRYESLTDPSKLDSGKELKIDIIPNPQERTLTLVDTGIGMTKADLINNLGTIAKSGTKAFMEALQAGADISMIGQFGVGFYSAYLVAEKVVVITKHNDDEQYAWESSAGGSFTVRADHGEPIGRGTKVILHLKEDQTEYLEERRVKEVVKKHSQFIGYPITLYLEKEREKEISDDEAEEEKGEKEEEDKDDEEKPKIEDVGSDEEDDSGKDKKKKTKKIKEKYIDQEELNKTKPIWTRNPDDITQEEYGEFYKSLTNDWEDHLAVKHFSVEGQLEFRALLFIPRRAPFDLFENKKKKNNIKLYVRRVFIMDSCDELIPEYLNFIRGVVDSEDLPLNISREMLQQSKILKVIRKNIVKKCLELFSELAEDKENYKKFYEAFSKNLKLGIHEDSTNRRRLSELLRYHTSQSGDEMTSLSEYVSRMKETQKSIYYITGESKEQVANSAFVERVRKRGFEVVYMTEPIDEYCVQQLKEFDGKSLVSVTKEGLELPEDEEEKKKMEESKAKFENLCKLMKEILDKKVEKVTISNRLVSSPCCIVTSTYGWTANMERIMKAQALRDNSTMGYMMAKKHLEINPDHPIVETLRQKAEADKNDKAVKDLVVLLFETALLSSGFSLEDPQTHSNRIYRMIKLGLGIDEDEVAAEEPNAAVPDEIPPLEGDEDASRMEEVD

cleaved PARP = assay: Immunoblotting of cleaved PARP in SKBr3 cells; format: cell-based; details: 100 μM
In short: as §1

SKBr3 cells = assay: CellTiter-Glo cell viability assay; format: cell-based; details: 100 μM, 72 h
In short: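 SKBr3 cells were grown in McCoy's 5A with 10% FBS at 37 °C under CO2, then treated 72 h with vehicle or test compound in quadruplicate wells. Viable cells were measured by CellTiter-Glo ATP luminescence. Points are means, n = 4.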

diminished potency for Grp94 on substitution of N3 with C (Grp94 [1]): 5–8 fold
Molecule: CC(C)NCCCn1c(Sc2cc(Cl)cc(Cl)c2)nc2c(N)nccc21 [18e, 2-((3,5-Dichlorophenyl)thio)-1-(3-(isopropylamino)propyl)-1H-imidazo[4,5-c]pyridin-4-amine]

decrease in Grp94 activity on linker substitution (Grp94 [1]): 4–6 fold
Molecule: C#CCCCn1c(Oc2ccc(Cl)cc2Cl)nc2c(N)ncnc21 [14c, 8-(2,4-Dichlorophenoxy)-9-(pent-4-yn-1-yl)-9H-purin-6-amine]

loss of affinity for Grp94 compared to PU-H71 (5) (Grp94 [1]): 10 fold
lower affinity for Grp94 compared to Hsp90α (Grp94 [1]): ~ 3 fold
Molecule: CC(C)NCCCn1c(Sc2cc3c(cc2N(C)C)OCO3)nc2c(N)ncnc21 [18g]

decrease in Grp94 activity on linker substitution (Grp94 [1]): 4–6 fold
Molecule: C#CCCCn1c(Cc2ccc(Cl)cc2Cl)nc2c(N)ncnc21 [14d, 8-(2,4-Dichlorobenzyl)-9-(pent-4-yn-1-yl)-9H-purin-6-amine]

diminished potency for Grp94 on substitution of N3 with C (Grp94 [1]): 5–8 fold
Molecule: CC(C)NCCCn1c(Sc2ccc(Cl)cc2Cl)nc2c(N)nccc21 [18d, 2-((2,4-Dichlorophenyl)thio)-1-(3-(isopropylamino)propyl)-1H-imidazo[4,5-c]pyridin-4-amine]

decrease in Grp94 activity on linker substitution (Grp94 [1]): ~ 40 fold
Molecule: C#CCCCn1c(S(=O)(=O)c2ccc(Cl)cc2Cl)nc2c(N)ncnc21 [14b, 8-((2,4-Dichlorophenyl)sulfonyl)-9-(pent-4-yn-1-yl)-9H-purin-6-amine]

The remaining lines, values behind:

Molecule: C#CCCCn1cnc(N)c2nc(Sc3ccc(Cl)cc3Cl)nc1-2 [9g′, 8-(2,4-Dichlorophenylthio)-3-(pent-4-ynyl)-3H-purin-6-amine]
IC50 (Grp94 [1]): 2.37 ± 0.79 µM
decrease in affinity for Grp94 of N3-substituted compounds (Grp94 [1]): 10–400 fold
Hsp90α/Grp94 (Grp94 [1]): >210 µM

Molecule: C#CCCCn1cnc(N)c2nc(Sc3ccc(C)cc3C)nc1-2 [compound 4, 8-(2,4-Dimethylphenylthio)-3-(pent-4-ynyl)-3H-purin-6-amine]
IC50 (Hsp90α): > 250 µM

Molecule: 5′-N-ethylcarboxamidoadenosine [NECA]
Kd (Grp94 [2]): 0.2 µM

Molecule: C#CCCCCn1c(Sc2cc(Cl)cc(Cl)c2)nc2c(N)ncnc21 [13b, 8-((3,5-Dichlorophenyl)thio)-9-(hex-5-yn-1-yl)-9H-purin-6-amine]
decrease in potency for Grp94 (Grp94 [1]; relative to 9n, chain length five to six carbons): approximately 3 fold

Molecule: C#CCCCn1cnc(N)c2nc(Sc3cc(Cl)ccc3Cl)nc1-2 [9k′, 8-(2,5-Dichlorophenylthio)-3-(pent-4-ynyl)-3H-purin-6-amine]
IC50 (Grp94 [1]): 35.3 ± 5 µM
decrease in affinity for Grp94 of N3-substituted compounds (Grp94 [1]): 10–400 fold

Molecule: CN(C)c1cc2c(cc1Sc1nc3c(N)nccc3n1CCNCC(C)(C)C)OCO2 [compound 22]
lower affinity for Grp94 than for Hsp90α or Hsp90β (Grp94 [3]): ~ 6 fold

Molecule: CC(C)NCCCn1c(Sc2cc(Cl)cc(Cl)c2)nc2c(N)ncnc21 [18c, 8-((3,5-Dichlorophenyl)thio)-9-(3-(isopropylamino)propyl)-9H-purin-6-amine]
steady-state levels of HER2 kinase (HER2; HER2 overexpressing breast cancer cells, 24 h): reduced
solubility (Aqueous solubility): > 10000 µg/mL
interaction with kinase panel (scanEDGE 97 kinase panel): inert
CpG induced TNF-α production [4]: dose-dependently inhibited
expression of TLR9 in the post-ER compartment (TLR9): dose-dependently inhibited
IGF-II secretion by differentiated myoblasts [5]: dose-dependently inhibited
growth of SKBr3 cells [6]: growth impairment
selectivity for Grp94 over Hsp90α/β (Grp94 [1]): > 100 fold
Hsp70 induction (Hsp70; 24 h): no Hsp70 induction; also recorded: did not modulate
TNFα production in cells stimulated by LPS [7]: lack of activity

Molecule: C#CCCCn1cnc(N)c2nc(Sc3ccccc3OC(F)(F)F)nc1-2 [9d′, 3-(Pent-4-ynyl)-8-(2-(trifluoromethoxy)phenylthio)-3H-purin-6-amine]
IC50 (Grp94 [1]): > 100 µM

Molecule: C#CCCCn1cnc(N)c2nc(Sc3ccccc3OC)nc1-2 [9b′, 8-(2-Methoxyphenylthio)-3-(pent-4-ynyl)-3H-purin-6-amine]
IC50 (Grp94 [1]): > 100 µM

Molecule: C#CCCCn1cnc(N)c2nc(Sc3cc(C)cc(C)c3)nc1-2 [9q′, 8-(3,5-Dimethylphenylthio)-3-(pent-4-ynyl)-3H-purin-6-amine]
IC50 (Grp94 [1]): > 100 µM

Molecule: C#CCCCn1cnc(N)c2nc(Sc3ccc(OC)cc3OC)nc1-2 [9j′, 8-(2,4-Dimethoxyphenylthio)-3-(pent-4-ynyl)-3H-purin-6-amine]
IC50 (Grp94 [1]): > 100 µM

Molecule: C#CCCCn1cnc(N)c2nc(Sc3cc(C(F)(F)F)ccc3Cl)nc1-2 [9m′, 8-(2-Chloro-5-(trifluoromethyl)phenylthio)-3-(pent-4-ynyl)-3H-purin-6-amine]
IC50 (Hsp90β): > 100 µM
IC50 (Grp94 [1]): > 100 µM
IC50 (Hsp90α): > 100 µM

Molecule: C#CCCCn1cnc(N)c2nc(Sc3cc(Cl)cc(Cl)c3)nc1-2 [9n′, 8-(3,5-Dichlorophenylthio)-3-(pent-4-ynyl)-3H-purin-6-amine]
IC50 (Hsp90β; read-out: IC50 Hsp90β, FP competition, Cy3B-GM probe): > 100 µM
decrease in affinity for Grp94 of N3-substituted compounds (Grp94 [1]): 10–400 fold
IC50 (Grp94 [1]; read-out: IC50 Grp94, FP competition, Cy3B-GM probe): 100 ± 8 µM

Molecule: C#CCCCn1cnc(N)c2nc(Sc3cc(C)ccc3C)nc1-2 [9l′, 8-(2,5-Dimethylphenylthio)-3-(pent-4-ynyl)-3H-purin-6-amine]
IC50 (Grp94 [1]): > 100 µM

Molecule: C#CCCCn1cnc(N)c2nc(Sc3c(C)cc(C)cc3C)nc1-2 [9w′, 8-(Mesitylthio)-3-(pent-4-ynyl)-3H-purin-6-amine]
IC50 (Grp94 [1]): 20 ± 5 µM
decrease in affinity for Grp94 of N3-substituted compounds (Grp94 [1]): 10–400 fold
Hsp90α/Grp94 (Grp94 [1]): >5 µM

Molecule: C#CCCCn1cnc(N)c2nc(Sc3ccccc3CO)nc1-2 [9c′, (2-(6-Amino-3-(pent-4-ynyl)-3H-purin-8-ylthio)phenyl)methanol]
IC50 (Grp94 [1]): > 100 µM

Molecule: COC(=O)c1c(O)cc(O)c(Cl)c1CCc1nccn1Cc1ccccc1 [compound 3]
HER2 level (HER2; SKBr3 cells, 100 μM): possibly a slight reduction in HER2
effect in SKBr3 cells (HER2; up to 10 μM): no effect
antiproliferative effects against SKBr3 cells [6]: lacked antiproliferative effects
PARP cleavage (cleaved PARP): minor PARP cleavage
cell viability (SKBr3 cells): cellular toxicity
Hsp70 induction (Hsp70; 100 μM): Hsp70 induction

Molecule: C#CCCCn1cnc(N)c2nc(Sc3cc(Cl)c(Cl)cc3Cl)nc1-2 [9v′, 3-(Pent-4-ynyl)-8-(2,4,5-trichlorophenylthio)-3H-purin-6-amine]
IC50 (Grp94 [1]): 2.08 µM
decrease in affinity for Grp94 of N3-substituted compounds (Grp94 [1]): 10–400 fold
Hsp90α/Grp94 (Grp94 [1]): >48 µM

Molecule: C#CCCCn1cnc(N)c2nc(Sc3ccccc3Cl)nc1-2 [9a′, 8-(2-Chlorophenylthio)-3-(pent-4-ynyl)-3H-purin-6-amine]
IC50 (Grp94 [1]): 100 ± 10 µM
decrease in affinity for Grp94 of N3-substituted compounds (Grp94 [1]): 10–400 fold

Molecule: CC(C)NCCCn1cnc(N)c2nc(Sc3cc(Cl)cc(Cl)c3)nc1-2 [18c′, 8-((3,5-Dichlorophenyl)thio)-3-(3-(isopropylamino)propyl)-3H-purin-6-amine]
decrease in affinity for Grp94 of N3-substituted compounds (Grp94 [1]): 10–400 fold
Hsp90α/Grp94 (Grp94 [1]): >39 µM
